Values after ≈ are worked out from the molar mass of the structure shown.
Legend:
Format in all cases: functional
LNCaP = assay: Cytotoxicity against human LNCAP cells; conditions: read-out: ED50 (the source's name)
Method in brief: (§1)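 Human cancer cell lines were cultured with the test compounds at concentrations up to 20 µg/ml. The read-out was cell survival, expressed as ED50.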

[1] = Cytotoxicity against vinblastine-resistant human KBV1 cells by dose-response study in presence of 1 ug/ml vinblastine; conditions: KB-V1, read-out: ED50 (the source's name)
Method in brief: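 The resistant KB-V1 line, normally kept in vinblastine (1 µg/ml), was exposed to the test compounds up to 20 µg/ml. Vinblastine at 1 µg/ml was present in the culture medium during treatment. The read-out was cell survival, expressed as ED50.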

A-431 = assay: Cytotoxicity against human A431 cells; conditions: read-out: ED50 (the source's name); method in brief: as §1
SK-MEL-2 = assay: Cytotoxicity against human SK-MEL-2 cells; conditions: read-out: ED50 (the source's name); method in brief: as §1
[2] = Cytotoxicity against human BCA1 cells; conditions: read-out: ED50 (the source's name); method in brief: as §1
[3] = Cytotoxicity against human LUC1 cells; conditions: read-out: ED50 (the source's name); method in brief: as §1
KB = assay: Cytotoxicity against human KB cells; conditions: read-out: ED50 (the source's name); method in brief: as §1
HT-1080 = assay: Cytotoxicity against human HT1080 cells; conditions: read-out: ED50 (the source's name); method in brief: as §1
ZR-75-1 = assay: Cytotoxicity against human ZR-75-1 cells; conditions: read-out: ED50 (the source's name); method in brief: as §1
[4] = Cytotoxicity against human Col1 cells; conditions: read-out: ED50 (the source's name); method in brief: as §1
[5] = Cytotoxicity against vinblastine-resistant human KBV1 cells; conditions: KB-V1, read-out: ED50 (the source's name)
Method in brief: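 KB-V1 cells are routinely maintained in vinblastine (1 µg/ml) to keep the drug-resistant phenotype. For this test they were cultured with the test compounds without vinblastine, at concentrations up to 20 µg/ml. The read-out was cell survival, expressed as ED50.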

| Structure (SMILES) | EC50 (LNCaP) | EC50 [1] | EC50 (A-431) | EC50 (SK-MEL-2) | EC50 [2] | EC50 [3] | EC50 (KB) | EC50 (HT-1080) | EC50 (ZR-75-1) | EC50 [4] | EC50 [5] |
| --- | --- | --- | --- | --- | --- | --- | --- | --- | --- | --- | --- |
| CC[C@H](C)C(=O)N[C@H]1CCCN1C(=O)/C=C/c1ccccc1 [ODORINE] | > 20 µg/mL | 6.4 µg/mL | > 20 µg/mL | > 20 µg/mL | > 20 µg/mL | > 20 µg/mL | > 20 µg/mL | > 20 µg/mL | > 20 µg/mL | > 20 µg/mL | > 20 µg/mL |
| CC(C)C(=O)N[C@H]1CCCN1C(=O)/C=C/c1ccccc1 [PIRIFERINE] | > 20 µg/mL | 8.5 µg/mL | > 20 µg/mL | > 20 µg/mL | > 20 µg/mL | > 20 µg/mL | > 20 µg/mL | > 20 µg/mL | > 20 µg/mL | > 20 µg/mL | 10 µg/mL (≈ 34.9 µM) |
| CC[C@H](C)C(=O)N[C@@H]1CCCN1C(=O)/C=C/c1ccccc1 | > 20 µg/mL | 4.2 µg/mL | > 20 µg/mL | > 20 µg/mL | > 20 µg/mL | > 20 µg/mL | > 20 µg/mL | > 20 µg/mL | > 20 µg/mL | > 20 µg/mL | > 20 µg/mL |
| O=C(/C=C/c1ccccc1)NCCCCNC(=O)c1ccccc1 [PYRAMIDATINE] | > 20 µg/mL | > 20 µg/mL | > 20 µg/mL | > 20 µg/mL | > 20 µg/mL | > 20 µg/mL | > 20 µg/mL | > 20 µg/mL | > 20 µg/mL | > 20 µg/mL | > 20 µg/mL |
| CC[C@]1(O)C[C@@H]2CN(CCc3c([nH]c4ccccc34)[C@@](C(=O)OC)(c3cc4c(cc3OC)N(C)[C@H]3[C@@](O)(C(=O)OC)[C@H](OC(C)=O)[C@]5(CC)C=CCN6CC[C@]43[C@@H]65)C2)C1 [VINBLASTINE] |  |  |  |  |  |  | 0.002 µg/mL (≈ 0.00247 µM) |  |  |  | 2.6 µg/mL (≈ 3.21 µM) |
